The source made the active and inactive calls.
Assays:
[1] = biological target: Bromodomain-containing protein 4 (Homo sapiens) (UniProt O60885); conditions: LS174T, dose 500-1000 nM, time 24.0 hrs
[2] = biological target: Bromodomain-containing protein 4 (Homo sapiens) (UniProt O60885); conditions: DLD-1, dose 500-1000 nM, time 24.0 hrs
[3] = biological target: Bromodomain-containing protein 4 (Homo sapiens) (UniProt O60885); conditions: LS174T, dose 500-1000 nM, time 24.0 hrs; remark: listed apart in the source
HT-29 = experiment: Inhibition of colony formation in human HT-29 cells at 500 to 1000 nM by crystal violet staining analysis; type: functional, cell-based; conditions: dose 500-1000 nM
Summary of the method: (§1)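 Exponentially growing cells (1-2x10^3) plated in six-well plates; after 48 h treated with indicated concentrations for 3–5 days, then methanol-fixed and crystal violet stained. Cell lines maintained at 37 °C, 5% CO2 in serum-supplemented medium, STR-validated, mycoplasma-tested, <15 passages.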

SW480 = experiment: Inhibition of colony formation in human SW480 cells at 500 to 1000 nM by crystal violet staining analysis; type: functional, cell-based; conditions: dose 500-1000 nM
Summary of the method: as §1

[4] = biological target: Bromodomain-containing protein 4 (Homo sapiens) (UniProt O60885); conditions: COLO 320, dose 500-1000 nM, time 24.0 hrs
DLD-1 = experiment: Inhibition of colony formation in human DLD-1 cells at 500 to 1000 nM by crystal violet staining analysis; type: functional, cell-based; conditions: dose 500-1000 nM
Summary of the method: as §1

[5] = biological target: Bromodomain-containing protein 4 (Homo sapiens) (UniProt O60885); conditions: LS174T, dose 500-1000 nM, time 24.0 hrs; remark: listed apart in the source
[6] = biological target: Bromodomain-containing protein 4 (Homo sapiens) (UniProt O60885); conditions: HCT-116, dose 500-1000 nM, time 24.0 hrs
LS174T = experiment: Inhibition of colony formation in human LS174T cells at 500 to 1000 nM by crystal violet staining analysis; type: functional, cell-based; conditions: dose 500-1000 nM
Summary of the method: as §1

[7] = biological target: Bromodomain-containing protein 4 (Homo sapiens) (UniProt O60885); conditions: SW480, dose 500-1000 nM, time 24.0 hrs
[8] = biological target: Bromodomain-containing protein 4 (Homo sapiens) (UniProt O60885); conditions: HT-29, dose 500-1000 nM, time 24.0 hrs
COLO 320 = experiment: Inhibition of colony formation in human COLO 320 cells at 500 to 1000 nM by crystal violet staining analysis; type: functional, cell-based; conditions: dose 500-1000 nM
Summary of the method: as §1

HCT-116 [9] = experiment: Inhibition of colony formation in human HCT116 p53+/+ cells at 500 to 1000 nM by crystal violet staining analysis; type: functional, cell-based; conditions: dose 500-1000 nM
Summary of the method: as §1

HCT-116 [10] = experiment: Inhibition of colony formation in human HCT116 p53-/- cells at 500 to 1000 nM by crystal violet staining analysis; type: functional, cell-based; conditions: dose 500-1000 nM
Summary of the method: as §1

[11] = biological target: Bromodomain-containing protein 4 (Homo sapiens) (UniProt O60885); conditions: HCT-116, dose 500-1000 nM, time 24.0 hrs; remark: listed apart in the source

Measured: inhibition

Cc1sc2c(c1C)C(c1ccc(Cl)cc1)=N[C@@H](CC(=O)OC(C)(C)C)c1nnc(C)n1-2
active: all assays above

Reference: ChEMBL document CHEMBL5712087, “Targeting bromodomain-containing protein 4 (BRD4) inhibits MYC expression in colorectal cancer cells” (Neoplasia, 2019)
